This passage reports MIC results from ChEMBL document CHEMBL1136700, “Identification of a broad-spectrum azasordarin with improved pharmacokinetic properties” (Bioorg Med Chem Lett, 2003).

≈ marks a conversion by molar mass, not a printed value.

Holding throughout (type): functional
One assay relates to Candida albicans. The assay is described as follows: Minimum inhibitory concentration (MIC) to Candida albicans after 48 hr. In outline:
(§1)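 Antifungal susceptibility read visually; MIC taken as lowest drug concentration giving 90–100% inhibition of visible growth relative to drug-free controls, read over 48 h, or after 24 h where footnoted. Organisms: C. parapsilosis, C. albicans, Cryptococcus neoformans, C. glabrata, Aspergillus fumigatus, Aspergillus flavus.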

In a further assay the test system is Nakaseomyces glabratus. The assay is described as follows: Minimum inhibitory concentration (MIC) to Candida glabrata after 48 hours. The following applies: Nakaseomyces glabratus, 48 h; read-out: MIC. In outline:
as §1

The next assay relates to Aspergillus fumigatus. The assay is described as follows: Minimum inhibitory concentration (MIC) to Aspergillus fumigatus after 48 hr. The following applies: Aspergillus fumigatus, 48 h; read-out: MIC. An outline of the steps:
as §1

The test system of another assay is Candida parapsilosis. Description: Minimum inhibitory concentration (MIC) to Candida parapsilosis after 48 hr. The following applies: Lodderomyces parapsilosis, 48 h; read-out: MIC. In outline:
as §1

In the next assay the test system is Aspergillus flavus. Description: Minimum inhibitory concentration (MIC) against Aspergillus flavus after 24 hours. Particulars: Aspergillus flavus, 24 h; read-out: MIC. An outline of the steps: as §1
In a further assay the test system is Cryptococcus neoformans. The assay is described as follows: Minimum inhibitory concentration against Cryptococcus neoformans after 48 hours. An outline of the steps: as §1

On to `COc1ccc(CN2C[C@H](OCC34C[C@@H]5[C@H](C)CC[C@H]5C5(C=O)CC3C=C(C(C)C)[C@@]45C(=O)O)OC[C@H]2C)cc1`, for which the MIC against Candida albicans is < 0.06 µg/mL; in the assay with Nakaseomyces glabratus, < 0.06 µg/mL; in the assay with Aspergillus fumigatus, > 128 µg/mL; with Candida parapsilosis, 4 µg/mL (≈ 7.25 µM); with Aspergillus flavus, > 128 µg/mL; against Cryptococcus neoformans it was 0.5 µg/mL (≈ 0.906 µM).

`CC(C)C1=CC2CC3(C=O)[C@@H]4CC[C@@H](C)[C@H]4CC2(CO[C@H]2CN(CC4CC4)[C@H](C)CO2)[C@]13C(=O)O`: the MIC against Candida albicans is 2 µg/mL (≈ 4.12 µM); in the assay with Nakaseomyces glabratus, 8 µg/mL (≈ 16.5 µM); in the assay on Aspergillus fumigatus, > 128 µg/mL; with Candida parapsilosis, > 128 µg/mL; with Aspergillus flavus, > 128 µg/mL; in the assay on Cryptococcus neoformans, > 128 µg/mL.

`CC(C)C1=CC2CC3(C=O)[C@@H]4CC[C@@H](C)[C@H]4CC2(CO[C@H]2CN(c4ccc(Cl)s4)[C@H](C)CO2)[C@]13C(=O)O`: the MIC against Candida albicans was < 0.06 µg/mL; with Nakaseomyces glabratus it was 0.125 µg/mL (≈ 0.228 µM); in the assay with Aspergillus fumigatus, > 128 µg/mL; in the assay on Candida parapsilosis it was > 128 µg/mL; in the assay on Aspergillus flavus, > 128 µg/mL; with Cryptococcus neoformans, 2 µg/mL (≈ 3.65 µM).

As to `C=C(C#N)CN1C[C@H](OCC23C[C@@H]4[C@H](C)CC[C@H]4C4(C=O)CC2C=C(C(C)C)[C@@]34C(=O)O)OC[C@H]1C`, the MIC against Candida albicans was 0.25 µg/mL (≈ 0.503 µM); in the assay on Nakaseomyces glabratus it was 1 µg/mL (≈ 2.01 µM); in the assay on Aspergillus fumigatus it was > 128 µg/mL; in the assay on Candida parapsilosis, > 128 µg/mL; in the assay with Aspergillus flavus, 128 µg/mL (≈ 258 µM); against Cryptococcus neoformans, 4 µg/mL (≈ 8.05 µM).

Take `C=C(Cl)CN1C[C@H](OCC23C[C@@H]4[C@H](C)CC[C@H]4C4(C=O)CC2C=C(C(C)C)[C@@]34C(=O)O)OCC12CCCC2`: the MIC against Candida albicans was < 0.008 µg/mL; in the assay with Nakaseomyces glabratus, 0.015 µg/mL (≈ 0.0275 µM); in the assay with Aspergillus fumigatus, 8 µg/mL (≈ 14.6 µM); with Candida parapsilosis it was 0.5 µg/mL (≈ 0.916 µM); in the assay with Aspergillus flavus it was 0.125 µg/mL (≈ 0.229 µM); against Cryptococcus neoformans it was < 0.008 µg/mL.

In the case of `CC(C)C1=CC2CC3(C=O)[C@@H]4CC[C@@H](C)[C@H]4CC2(CO[C@H]2CN(Cc4ccccc4Cl)[C@H](C)CO2)[C@]13C(=O)O`, the MIC against Candida albicans is < 0.06 µg/mL; in the assay with Nakaseomyces glabratus it was 1 µg/mL (≈ 1.8 µM); in the assay with Aspergillus fumigatus, > 128 µg/mL; with Candida parapsilosis, > 128 µg/mL; in the assay with Aspergillus flavus, > 128 µg/mL; against Cryptococcus neoformans, 4 µg/mL (≈ 7.19 µM).

`C=C(Br)CN1C[C@H](OCC23C[C@@H]4[C@H](C)CC[C@H]4C4(C=O)CC2C=C(C(C)C)[C@@]34C(=O)O)OC[C@H]1C`: the MIC was < 0.06 µg/mL with Candida albicans; 0.125 µg/mL (≈ 0.227 µM) in the assay on Nakaseomyces glabratus; 128 µg/mL (≈ 233 µM) in the assay on Aspergillus fumigatus; 4 µg/mL (≈ 7.27 µM) in the assay on Candida parapsilosis; 4 µg/mL (≈ 7.27 µM) in the assay on Aspergillus flavus; < 0.06 µg/mL against Cryptococcus neoformans.

Take `C=C(C)CN1C[C@H](OCC23C[C@@H]4[C@H](C)CC[C@H]4C4(C=O)CC2C=C(C(C)C)[C@@]34C(=O)O)OC[C@H]1C`: the MIC was < 0.06 µg/mL with Candida albicans; 0.125 µg/mL (≈ 0.257 µM) with Nakaseomyces glabratus; > 128 µg/mL in the assay on Aspergillus fumigatus; 8 µg/mL (≈ 16.5 µM) with Candida parapsilosis; 8 µg/mL (≈ 16.5 µM) in the assay with Aspergillus flavus; 0.125 µg/mL (≈ 0.257 µM) with Cryptococcus neoformans.

In the case of `CC(C)C1=CC2CC3(C=O)[C@@H]4CC[C@@H](C)[C@H]4CC2(CO[C@H]2CN(CC=C(Cl)Cl)[C@H](C)CO2)[C@]13C(=O)O`, the MIC was < 0.06 µg/mL with Candida albicans; < 0.06 µg/mL in the assay on Nakaseomyces glabratus; > 128 µg/mL with Aspergillus fumigatus; 32 µg/mL (≈ 59.2 µM) in the assay on Candida parapsilosis; > 128 µg/mL with Aspergillus flavus; 16 µg/mL (≈ 29.6 µM) against Cryptococcus neoformans.

Regarding `C=CC(=O)N1C[C@H](OCC23C[C@@H]4[C@H](C)CC[C@H]4C4(C=O)CC2C=C(C(C)C)[C@@]34C(=O)O)OC[C@H]1C`, the MIC in the assay on Candida albicans is 8 µg/mL (≈ 16.5 µM); with Nakaseomyces glabratus it was 64 µg/mL (≈ 132 µM); in the assay with Aspergillus fumigatus, > 128 µg/mL; with Candida parapsilosis, > 128 µg/mL; with Aspergillus flavus it was > 128 µg/mL; against Cryptococcus neoformans, 128 µg/mL (≈ 264 µM).

With `CC(C)=CCN1C[C@H](OCC23C[C@@H]4[C@H](C)CC[C@H]4C4(C=O)CC2C=C(C(C)C)[C@@]34C(=O)O)OC[C@H]1C`, the MIC against Candida albicans is 0.25 µg/mL (≈ 0.5 µM); in the assay with Nakaseomyces glabratus, 8 µg/mL (≈ 16 µM); in the assay on Aspergillus fumigatus, > 128 µg/mL; with Candida parapsilosis it was > 128 µg/mL; with Aspergillus flavus, > 128 µg/mL; against Cryptococcus neoformans it was > 128 µg/mL.

For `C=C(Cl)CN1C[C@H](OCC23C[C@@H]4[C@H](C)CC[C@H]4C4(C=O)CC2C=C(C(C)C)[C@@]34C(=O)O)O[C@@H]2CCC[C@H]21`, the MIC was < 0.06 µg/mL with Candida albicans; 0.125 µg/mL (≈ 0.235 µM) with Nakaseomyces glabratus; 64 µg/mL (≈ 120 µM) with Aspergillus fumigatus; 4 µg/mL (≈ 7.52 µM) in the assay with Candida parapsilosis; 4 µg/mL (≈ 7.52 µM) in the assay on Aspergillus flavus; 0.25 µg/mL (≈ 0.47 µM) against Cryptococcus neoformans.
